Data set [1] in a line: Cytotoxicity against human PC3M cells after 24 hrs under dark condition. In kind it is functional, cell-based. Particulars: PC-3M. Summed up: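 PC-3M cells in DMEM/10% FBS were seeded at 10000 cells/cm2 and attached overnight. They were exposed to increasing concentrations up to 100 µM for 24 h in the dark, in quadruplicate wells. Detached cells were washed off and attached cells were trypsinised and counted by hemocytometer. Viability is expressed as % of untreated controls, and IC50 was taken from the curves.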

Data set [2] in a line: Phototoxicity against human PC3M cells after 24 hrs followed by exposure to 1 J/cm'2 light for 20 mins. It is filed as functional, cell-based. Particulars: pc-3m. The essentials: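 PC-3M cells were plated as for the dark assay and loaded with a range of concentrations for 24 h in quadruplicate. After washing, the medium was replaced with DMEM containing 50 mM HEPES, pH 7.4. Cells were irradiated on ice with a 100 W halogen lamp through a 610 nm long-pass filter and a water IR filter for 20 min, about 1 J/cm2. They were then incubated overnight and viable cells counted by hemocytometer relative to controls, giving IC50.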

Data set [3] can be described thus: Ratio of IC50 for human PC3M cells under dark condition to IC50 for human PC3M cells exposed to 1 J/cm'2 light. In kind it is functional. Summed up: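 Ratio of the dark IC50 (24 h exposure, hemocytometer viable count) to the light IC50 (24 h loading, then 610 nm long-pass halogen light, about 1 J/cm2, 20 min on ice, overnight incubation, then counting) in PC-3M cells.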

In a further data set the test system is Liver. Nature of the data set: Biodistribution in human PC3M cells xenografted SCID mouse liver assessed per mg of protein at 1 umol/kg, ip after 24 hrs. It is filed as ADME, organism-based. Particulars: in vivo. The essentials:
(§1)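 Male SCID mice carrying PC-3M tumours (2 × 10^6 cells injected into the dorsum between the shoulder blades, grown 5-6 weeks to about 0.1 cm3) received 1.0 µmol/kg ip in 5% dextrose. Tissues were collected at 24 h, solubilised at 37 °C and homogenised. Porphyrin fluorescence (530/645 nm) was read against per-tissue standard curves, vehicle-only background was subtracted, and results are given as pmol/mg tissue protein, mean ± SE, n = 4.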
(In general: A xenograft is tissue or cells of one species grown in another, often human tumour cells in immunodeficient mice.)

Data set [4] is described as follows: Biodistribution in human PC3M cells xenografted SCID mouse tumor assessed per mg of protein at 1 umol/kg, ip after 24 hrs. Particulars: in vivo. It is filed as ADME, organism-based, Neoplasm. The essentials:
as §1

pIC50: −log10 of the molar value. Numbered stars: 1 amine (or outer) side, 2 acyl side, 3 side chain; on linkers, the order of the positions; unused ones are H or OH. Bridge positions count the residues as written; N and C are the ends. Square brackets hold non-standard residues; d marks the D form. Peptide text beside a SMILES is read from it. I, II: the chains in the order shown. * marks the point of attachment. X1 = O=C(COCC(=O)*)Nc1ccc(-c2c3nc(c(-c4ccccc4)c4ccc([nH]4)c(-c4ccccc4)c4nc(c(-c5ccccc5)c5ccc2[nH]5)C=C4)C=C3)cc1; NH(CH2CH2O)6CH2CO = O=C(COCCOCCOCCOCCOCCOCCN[*:1])[*:2]

Broadly, the pIC50 is the negative decadic logarithm of the IC50, by convention in mol/L. Read a high pIC50 as a small IC50.

On to `Oc1cccc(-c2c3nc(c(-c4cccc(O)c4)c4ccc([nH]4)c(-c4cccc(O)c4)c4ccc([nH]4)c(-c4cccc(O)c4)c4nc2CC4)C=C3)c1`, for which the pIC50 in data set [1] was 4.79; in data set [2], 5.79.
In the case of `N=C(N)NCCC[C@H](NC(=O)[C@H](CCCCN)NC(=O)[C@H](CCCNC(=N)N)NC(=O)[C@H](CCCNC(=N)N)NC(=O)CCCC(=O)Nc1ccc(-c2c3nc(c(-c4ccccc4)c4ccc([nH]4)c(-c4ccccc4)c4nc(c(-c5ccccc5)c5ccc2[nH]5)C=C4)C=C3)cc1)C(=O)O`, the negative logarithm of the IC50 (pIC50) was 4.97 in data set [1] and 5.83 in data set [2]. Besides, the “Ratio IC50” value in data set [3] is on record as 7.
In the case of `N=C(N)NCCC[C@H](NC(=O)CNC(=O)COCCOCCOCCOCCOCCOCCNC(=O)COCC(=O)Nc1ccc(-c2c3nc(c(-c4ccccc4)c4ccc([nH]4)c(-c4ccccc4)c4nc(c(-c5ccccc5)c5ccc2[nH]5)C=C4)C=C3)cc1)C(=O)N[C@@H](CCCCN)C(=O)N[C@@H](CCCCN)C(=O)N[C@@H](CCCNC(=N)N)C(=O)N[C@@H](CCCNC(=N)N)C(=O)N[C@@H](CCC(N)=O)C(=O)N[C@@H](CCCNC(=N)N)C(=O)N[C@@H](CCCNC(=N)N)C(=O)N[C@@H](CCCNC(=N)N)C(=O)N1CCC[C@H]1C(=O)N1CCC[C@H]1C(=O)N[C@@H](CCC(N)=O)C(=O)O`, the pIC50 was 4.42 in data set [1] and 6.40 in data set [2]. Further, the “Ratio IC50” value in data set [3] is 96. In addition, the Drug uptake with Liver is recorded as 16.1 pmol; in data set [4], 8.1 pmol.
As to `CC(C)[C@H](NC(=O)[C@H](CCCCN)NC(=O)[C@H](CCCNC(=N)N)NC(=O)[C@H](CCCCN)NC(=O)[C@H](CCCCN)NC(=O)[C@H](CCCCN)NC(=O)[C@@H]1CCCN1C(=O)CNC(=O)COCCOCCOCCOCCOCCOCCNC(=O)C[C@H](NC(=O)COCC(=O)Nc1ccc(-c2c3nc(c(-c4ccccc4)c4ccc([nH]4)c(-c4ccccc4)c4nc(c(-c5ccccc5)c5ccc2[nH]5)C=C4)C=C3)cc1)C(=O)NCCOCCOCCOCCOCCOCCOCC(=O)NCC(=O)N1CCC[C@H]1C(=O)N[C@@H](CCCCN)C(=O)N[C@@H](CCCCN)C(=O)N[C@@H](CCCCN)C(=O)N[C@@H](CCCNC(=N)N)C(=O)N[C@@H](CCCCN)C(=O)N[C@H](C(=O)O)C(C)C)C(=O)O` (I: X1-D[NH(CH2CH2O)6CH2CO]GPKKKRKV-OH / II: [NH(CH2CH2O)6CH2CO]GPKKKRKV-OH; amide I:1-II:N), the figures for the pIC50 in data set [1] and in data set [2] were 4.68 and 5.53, respectively. Moreover, in data set [3], the “Ratio IC50” value amounted to 7.
For `CC(C)C[C@H](NC(=O)[C@H](CCCCN)NC(=O)[C@H](CCCCN)NC(=O)[C@H](CCCCN)NC(=O)[C@H](C)NC(=O)[C@H](CCC(N)=O)NC(=O)CNC(=O)[C@H](C)NC(=O)[C@H](CCCCN)NC(=O)[C@H](CCCCN)NC(=O)[C@@H](NC(=O)[C@H](C)NC(=O)[C@H](C)NC(=O)[C@@H]1CCCN1C(=O)[C@H](CCCNC(=N)N)NC(=O)[C@H](CCCCN)NC(=O)COCCOCCOCCOCCOCCOCCNC(=O)COCC(=O)Nc1ccc(-c2c3nc(c(-c4ccccc4)c4ccc([nH]4)c(-c4ccccc4)c4nc(c(-c5ccccc5)c5ccc2[nH]5)C=C4)C=C3)cc1)[C@@H](C)O)C(=O)N[C@@H](CCC(=O)O)C(=O)N[C@@H](CC(=O)O)C(=O)N1CCC[C@H]1C(=O)N[C@@H](CCCNC(=N)N)C(=O)N[C@@H](CCCCN)C(=O)N[C@@H](CCCCN)C(=O)N[C@@H](CCCNC(=N)N)C(=O)N[C@@H](CCCNC(=N)N)C(=O)N[C@@H](CCC(N)=O)C(=O)N[C@@H](CCCNC(=N)N)C(=O)N[C@@H](CCCNC(=N)N)C(=O)N[C@@H](CCCNC(=N)N)C(=O)N1CCC[C@H]1C(=O)N1CCC[C@H]1C(=O)N[C@@H](CCC(N)=O)C(=O)NCC(=O)O` (X1-[NH(CH2CH2O)6CH2CO]KRPAATKKAGQAKKKLEDPRKKRRQRRRPPQG-OH), the pIC50 is 4.48 in data set [1] and 5.92 in data set [2]. In data set [3], the Ratio IC50 came to 27.
Consider `CC[C@H](C)[C@H](NC(=O)[C@H](CCCCN)NC(=O)[C@@H](NC(=O)[C@H](CCC(N)=O)NC(=O)[C@H](CCCNC(=N)N)NC(=O)COCCOCCOCCOCCOCCOCCNC(=O)COCC(=O)Nc1ccc(-c2c3nc(c(-c4ccccc4)c4ccc([nH]4)c(-c4ccccc4)c4nc(c(-c5ccccc5)c5ccc2[nH]5)C=C4)C=C3)cc1)[C@@H](C)CC)C(=O)N[C@@H](Cc1c[nH]c2ccccc12)C(=O)N[C@@H](Cc1ccccc1)C(=O)N[C@@H](CCC(N)=O)C(=O)N[C@@H](CC(N)=O)C(=O)N[C@@H](CCCNC(=N)N)C(=O)N[C@@H](CCCNC(=N)N)C(=O)N[C@@H](CCSC)C(=O)N[C@@H](CCCCN)C(=O)N[C@@H](Cc1c[nH]c2ccccc12)C(=O)N[C@@H](CCCCN)C(=O)N[C@@H](CCCCN)C(=O)N[C@@H](C)C(=O)N1CCC[C@H]1C(=O)N1CCC[C@H]1C(=O)N[C@@H](CCCCN)C(=O)N[C@@H](CCCCN)C(=O)N[C@@H](CCCCN)C(=O)N[C@@H](CCCNC(=N)N)C(=O)N[C@@H](CCCCN)C(=O)N[C@H](C(=O)NCC(=O)O)C(C)C` (X1-[NH(CH2CH2O)6CH2CO]RQIKIWFQNRRMKWKKAPPKKKRKVG-OH), for which the negative logarithm of the IC50 (pIC50) was 4.94 in data set [1] and 5.87 in data set [2]. For the same molecule, the Ratio IC50 in data set [3] was found to be 8.5.

Values taken from ChEMBL document CHEMBL1140188, “Photoinduced cytotoxicity and biodistribution of prostate cancer cell-targeted porphyrins” (J Med Chem, 2008).
